Converted amounts (≈) assume the structure as drawn.
Key:
HMEC = assay: (§1) Cytotoxicity against HMECs; format: toxicity, cell-based; details: human, hmec
Procedure, shortened: (§2)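 BT-474 breast cancer cells and nontumorigenic HMECs treated 48 h with concentrations up to 30 μM. CC50 derived from concentration–response viability plots. Values >30 μM assigned when viability fell by less than 50% of vehicle at 30 μM. Mean ± SEM, n ≥ 3.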

BT-474 = assay: Cytotoxicity against human BT-474 cells; format: functional; procedure, shortened: as §2
[1] = Aqueous kinetic solubility of the compound in PBS at pH 7.4 at 250 uM incubated for 24 hrs by UPLC/MS analysis; format: physicochemical; details: read-out: Kinetic_solubility
Procedure, shortened: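 Kinetic solubility measured in phosphate-buffered saline, pH 7.4. Mean of at least two independent experiments, each run in two technical replicates.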

[2] = Metabolic stability in mouse liver microsomes assessed as half life preincubated for 15 mins followed by NADPH addition and measured after 1 to 2 hrs by LC-MS/MS analysis; format: ADME, Microsome; details: time 75-135 min; for t1/2: microsomes; for half-life: liver microsomes
Procedure, shortened: (§3)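 Microsomal stability assessed in mouse, human, rat or dog liver microsomes with NADPH cofactor. Half-life and percent parent remaining at 60 and 120 min reported. Mean of at least two independent experiments, each in two technical replicates.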

[3] = as §1; format: toxicity, cell-based, HMEC; details: human, HMEC cells; procedure, shortened: as §2
[4] = Metabolic stability in mouse liver microsomes assessed as parent compound remaining preincubated for 15 mins followed by NADPH addition and measured after 2 hrs by LC-MS/MS analysis; format: ADME, Microsome; details: time 135 min, read-out: Stability; procedure, shortened: as §3
[5] = Metabolic stability in mouse liver microsomes assessed as parent compound remaining preincubated for 15 mins followed by NADPH addition and measured after 1 hr by LC-MS/MS analysis; format: ADME, Microsome; details: time 75 min, read-out: Stability; procedure, shortened: as §3
[6] = Metabolic stability in mouse liver microsomes assessed as half life preincubated for 15 mins followed by UDPGA addition and measured after 2 hrs by LC-MS/MS analysis; format: ADME, Microsome; details: time 135 min
Procedure, shortened: (§4)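 Mouse and human liver microsomes incubated with UDPGA cofactor. Half-life and percent parent remaining at 120 min reported. Mean of at least two independent experiments, each in two technical replicates.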

[7] = Metabolic stability in human liver microsomes assessed as half life preincubated for 15 mins followed by NADPH addition and measured after 1 to 2 hrs by LC-MS/MS analysis; format: ADME, Microsome; details: time 75-135 min; for half-life: liver microsomes; procedure, shortened: as §3
[8] = Metabolic stability in mouse liver microsomes assessed as half-life preincubated for 15 mins followed by UDPGA addition and measured after 2 hrs by LC-MS/MS analysis
[9] = Metabolic stability in human liver microsomes assessed as parent compound remaining preincubated for 15 mins followed by NADPH addition and measured after 2 hrs by LC-MS/MS analysis; format: ADME, Microsome; details: time 135 min, read-out: Stability; procedure, shortened: as §3
[10] = Metabolic stability in human liver microsomes assessed as parent compound remaining preincubated for 15 mins followed by UDPGA addition and measured after 2 hrs by LC-MS/MS analysis; format: ADME, Microsome; details: time 135 min, read-out: Stability; procedure, shortened: as §4
[11] = Metabolic stability in human liver microsomes assessed as parent compound remaining preincubated for 15 mins followed by NADPH addition and measured after 1 hr by LC-MS/MS analysis; format: ADME, Microsome; details: time 75 min, read-out: Stability; procedure, shortened: as §3
[12] = Metabolic stability in human liver microsomes assessed as percent compound remaining preincubated for 15 mins followed by UDPGA addition and measured after 2 hrs by LC-MS/MS analysis
[13] = Metabolic stability in rat liver microsomes assessed as half life preincubated for 15 mins followed by NADPH addition and measured after 1 to 2 hrs by LC-MS/MS analysis; format: ADME, Microsome; details: liver microsomes, time 75-135 min; procedure, shortened: as §3
[14] = Metabolic stability in dog liver microsomes assessed as half life preincubated for 15 mins followed by NADPH addition and measured after 1 to 2 hrs by LC-MS/MS analysis; format: ADME, Canis lupus familiaris, Microsome; details: microsomes, time 75-135 min; procedure, shortened: as §3
[15] = Metabolic stability in rat liver microsomes assessed as parent compound remaining preincubated for 15 mins followed by NADPH addition and measured after 1 to 2 hrs by LC-MS/MS analysis; format: ADME, Microsome; details: time 75-135 min; procedure, shortened: as §3

solubility kinetic at 24 h, 250 µM [1] [µM] | t1/2 [2] [min] | remaining at 2 h [4] [%] | remaining at 1 h [5] [%] | half-life [6] [min] | half-life [7] [min] | t1/2 at 2 h [8] [min] | remaining at 2 h [9] [%] | remaining at 2 h [10] [%] | remaining at 1 h [11] [%] | percent compound remaining at 2 h [12] [%] | half-life [2] [min] | t1/2 ([7]; microsomes) [min] | half-life [13] [min] | t1/2 [14] [min] | Stability [15] [%] | SMILES | CC50 (HMEC) [µM] | CC50 (BT-474) [µM] | CC50 [3] [µM]
220 (≈ 91.3 µg/mL) | 11 | – | – | – | – | – | – | – | – | – | – | – | – | – | – | CN1CCC(Cc2cccc(CNC3(c4ccc(F)cc4Cl)CCCC3)c2)CC1 | 21 | 4.25 | –
> 250 | 69 | 31 | 55 | > 120 | > 120 | > 120 | 58 | 95 | 75 | – | – | – | – | – | – | COc1cc(F)ccc1C1(NCc2ccc(F)c(CC3CCN(C)CC3)c2)CCCC1 | – | 6.88 | > 30
27 (≈ 10.7 µg/mL) | 42 | 13 | 34 | > 120 | – | > 120 | – | > 95 | – | – | – | – | – | – | – | CN1CCC(Cc2cccc(CNC3(c4ccc(F)cc4O)CCCC3)c2)CC1 | – | > 30 | > 30
248 (≈ 90.9 µg/mL) | – | 71 | 85 | > 120 | > 120 | > 120 | 62 | 95 | 80 | 95 | > 120 | – | – | – | – | Fc1ccc(C2(NCc3cccc(CC4CCNCC4)c3)CCCC2)cc1 | – | 2.74 | > 30
> 250 | – | – | 63 | – | – | – | – | – | – | – | > 60 | – | – | – | – | CN1CC(Cc2cccc(CNC3(c4ccc(F)cc4)CCCC3)c2)C1 | – | 13.4 | > 30
247 (≈ 101 µg/mL) | 98 | 42 | 64 | > 120 | – | > 120 | 50 | > 95 | 70 | – | – | 92 | – | – | – | COc1cc(F)ccc1C1(NCc2cccc(CC3CCN(C)CC3)c2)CCCC1 | – | 6.99 | > 30
249 (≈ 103 µg/mL) | – | – | 53 | – | – | – | – | – | – | – | > 60 | – | – | – | – | CN1CCC(Cc2cccc(CNC3(c4ccc(F)c(Cl)c4)CCCC3)c2)CC1 | 21.9 | 3.61 | –
41 (≈ 17.1 µg/mL) | – | – | – | – | – | – | – | – | – | – | < 5 | – | – | – | – | CN1CCC(Cc2cccc(CNC3(c4ccc(F)cc4)CCCC3)c2)C(F)(F)C1 (racemic) | – | 21.9 | > 30
226 (≈ 92.8 µg/mL) | 75 | 32 | 56 | – | > 120 | – | 65 | – | 84 | – | – | – | – | – | – | CN1CC2(CC(Cc3cccc(CNC4(c5ccc(F)c(F)c5)CCCC4)c3)C2)C1 | 14.8 | 2.99 | –
219 (≈ 89.9 µg/mL) | 91 | 40 | 62 | > 120 | > 120 | > 120 | 55 | > 95 | 80 | – | – | – | – | – | – | COc1cc(C2(NCc3cccc(CC4CCN(C)CC4)c3)CCCC2)ccc1F | – | 3.65 | > 30
209 (≈ 83.3 µg/mL) | – | 5 | 19 | – | – | – | – | – | – | – | < 30 | – | – | – | – | CN1CCC(Cc2cccc(CNC3(c4ccc(F)cc4F)CCCC3)c2)CC1 | – | 7.83 | > 30
246 (≈ 97.6 µg/mL) | 82 | – | – | > 120 | > 120 | > 120 | 54 | 95 | 74 | 95 | – | – | – | – | – | CN1CCC(Cc2ccc(O)c(CNC3(c4ccc(F)cc4)CCCC3)c2)CC1 | – | 7.03 | > 30
> 250 | 91 | 39 | 60 | > 120 | > 120 | > 120 | 71 | 95 | 84 | 95 | – | – | – | – | – | CN1CCC(Cc2cc(CNC3(c4ccc(F)cc4)CCCC3)ccc2F)CC1 | – | 5.89 | > 30
228 (≈ 95 µg/mL) | 80 | 34 | 58 | > 120 | > 120 | > 120 | 52 | 95 | 76 | 95 | – | – | – | – | – | CN1CCC(Cc2cc(CNC3(c4ccc(F)cc4)CCCC3)c(F)cc2F)CC1 | 20.4 | 3.11 | –
> 250 | 87 | 43 | 61 | > 120 | > 120 | > 120 | 63 | 95 | 83 | 95 | – | – | – | – | – | CN1CCC(Cc2cc(CNC3(c4ccc(F)cc4)CCCC3)ccc2O)CC1 | – | 5.1 | > 30
245 (≈ 97.6 µg/mL) | 70 | 31 | 56 | > 120 | > 120 | > 120 | 53 | > 95 | 75 | – | – | – | – | – | – | CN1CCC(Cc2cccc(CNC3(c4ccc(F)c(F)c4)CCCC3)c2)CC1 | – | 5.1 | > 30
232 (≈ 91.1 µg/mL) | 115 | 49 | 70 | > 120 | > 120 | > 120 | 66 | 95 | 82 | – | – | – | > 60 | 53 | 64 | CN1CC2(CC(Cc3cccc(CNC4(c5ccc(F)cc5)CCCC4)c3)C2)C1 | – | 4.83 | > 30
> 250 | – | 63 | 80 | > 120 | > 120 | > 120 | 71 | > 95 | 84 | 95 | > 120 | – | – | – | – | CN1CCC(Cc2cccc(CNC3(c4ccc(F)c(O)c4)CCCC3)c2)CC1 | – | 11.7 | > 30
231 (≈ 96.2 µg/mL) | 58 | 21 | 48 | – | > 120 | – | 56 | – | 77 | – | – | – | – | – | – | CN1CCC(Cc2cc(CNC3(c4ccc(F)c(F)c4)CCCC3)ccc2F)CC1 | – | 3.52 | > 30
246 (≈ 98 µg/mL) | 107 | 46 | 68 | > 120 | > 120 | > 120 | 53 | 95 | 75 | 95 | – | – | – | – | – | CN1CCC(Cc2ccc(F)c(CNC3(c4ccc(F)cc4)CCCC3)c2)CC1 | – | 5.45 | > 30
216 (≈ 89.6 µg/mL) | 56 | 29 | 51 | – | – | – | – | – | – | – | – | – | – | – | – | CN1CCC(Cc2cc(CNC3(c4ccc(F)cc4)CCCC3)ccc2Cl)CC1 | 15.4 | 2.34 | –
239 (≈ 97.7 µg/mL) | – | – | 58 | – | – | – | – | – | – | – | > 60 | – | – | – | – | CN1CCC(Cc2cccc(CNC3(c4ccc(F)cc4)CCCC3)c2)CC1(C)C (racemic) | – | 6.46 | > 30
